PubChem BioAssay
Inconclusive results are not listed.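 The calls were made as follows, unless noted: active = viability increase at or above a cutoff of the median across tested compounds plus 3 SD (cut at about 8.5% in these data, passing the limit was not always enough); inconclusive = some gains above the cutoff, reason not given; inactive = the rest.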

How the values were obtained:
[1] = S. cerevisiae growth inhibition in permissive medium (OD615), pilot counter-assay for S. cerevisiae lifespan shortening project, permissive growth control (AID 705;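 active = growth inhibition above 25% in both replicates, a cutoff set 3 SD above the mean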); conditions: OD615, 24 h, at 10 µM, active compounds read high
Procedure, shortened: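 Material: engineered DeaD yeast; Compound: one dose 10 µM, DMSO 0.25% final; Detection: absorbance (optical density) at 615 nm; Buffer or medium: permissive raffinose/galactose medium; Timing: 24 h exposure, 30 °C.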

[2] = S. cerevisiae growth inhibition in restrictive medium, OD615, pilot screen, restrictive growth control, yeast lifespan reduction project (AID 706;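 active = growth inhibition above a set limit, 3 SD over mean compound inhibition, in both replicates, cut at about 43% in these data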;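 also: modified DeaD lifespan yeast strain shifted to restrictive glucose medium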); conditions: OD615, 48 h, at 10 µM, active compounds read high
Procedure, shortened: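 Buffer or medium: restrictive glucose medium (CSMM-D); test system: modified S. cerevisiae; doses: single dose of 10 µM compound final, 0.25% DMSO; schedule: 48 h compound exposure at 30 °C; detection: absorbance (optical density) measured at 615 nm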

[3] = doxorubicin toxicity protection in MRP-1 cells – H69AR cells, CellTiter-Glo, duplicate, MRP-1 activator project, pilot screen (AID 807); conditions: H69AR viability with doxorubicin, CellTiter-Glo luminescence; at 10 µM; active compounds read high;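 also: compound pretreatment 18-22 h then 72 h combined with doxorubicin; 0% = doxorubicin alone and 100% = vehicle without doxorubicin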
[4] = viability of HCT116 without oncogenic beta-catenin – human colon tumor cells, pilot screen (AID 823;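 active = cell viability at or below a set limit in both duplicate runs, the limit being the all-compound median minus 4 SD, cut at about 23% in these data, passing the limit was not always enough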;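 also: 0% = wells killed by 20 µM Hyamine and 100% = untreated DMSO cell wells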); conditions: HCT116 beta-catenin knockout viability, CellTiter-Glo, 60 h; at 10 µM; active compounds read low
[5] = viability of PTEN-null HCT116 cells – cell-based, HCT116 clonal line, CellTiter-Glo, pilot screen (AID 824;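 active = viability at or below 27.92% in each of two runs, the all-compound median minus 4 SD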;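 also: 0% = 20 µM Hyamine control and 100% = vehicle cell control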); conditions: HCT116 PTEN-deleted viability, 60 h, at 10 µM, active compounds read low
[6] = RAM pathway blockade in budding yeast – dse1pr::URA3 reporter, 5-FOA selection, pilot screen (AID 869;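 active = inhibition over a set limit, the all-compound mean plus 3 SD, in both replicate runs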;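 also: 0% = DMSO wells with no growth and 100% = 10 µM 1-NA-PP1 with full growth; RAM network block rescues cells from 5-FOA so hits raise OD615 growth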); conditions: S. cerevisiae dse1pr::URA3 5-FOA growth, OD615, 2 d; at 10 µM; active compounds read high; strain carries analog-sensitive mutant Cbk1 kinase
[7] = RAM signaling pathway blockade in yeast – S. cerevisiae, Pdr1DBD-CYC8 efflux-inhibited sensitized strain, primary screen (AID 1298;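 active = RAM network inhibition above 8.4% in each of two replicates, 3 SD over the compound average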;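 also: 0% = DMSO untreated cells without growth and 100% = 10 µM 1-NA-PP1 full growth; higher means more yeast growth rescued from 5-FOA killing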); conditions: S. cerevisiae cbk1-as DSE1-URA3 strain, 5-FOA growth OD615, 2 d; at 50 µM; active compounds read high

CC1(C)CC(=O)C(=CN2CCN(C(=O)c3ccco3)CC2)C(=O)C1
inactive: growth inhibition [1] -20.6% | growth inhibition [2] -9.23% | viability increase [3] 0.72% | viability [4] 100% | viability [5] 90.3% | inhibition [6] 2.93% | RAM network inhibition [7] 3.19%

COc1ccccc1NC(=O)C1=C(C)Nc2nnnn2C1c1cccc(C)c1 (stereo not given)
inactive: growth inhibition [1] -13.2% | growth inhibition [2] -18.7% | viability increase [3] -5.73% | viability [4] 82.3% | viability [5] 80.8% | inhibition [6] 3.79% | RAM network inhibition [7] 2.19%

CC(C)N(C(=O)CSc1nc2c([nH]1)c(=O)n(C)c(=O)n2C)c1ccccc1
inactive: growth inhibition [1] -4.33% | growth inhibition [2] -12.7% | viability increase [3] 1.94% | viability [4] 106% | viability [5] 102% | inhibition [6] 1.22% | RAM network inhibition [7] 6.3%

O=C(Cc1c(C(=O)O)[nH]c2ccccc12)NC1CCN(Cc2ccccc2)CC1
inactive: growth inhibition [1] -9.14% | growth inhibition [2] -14.9% | viability increase [3] 0.24% | viability [4] 102% | viability [5] 99.8% | inhibition [6] 1.6% | RAM network inhibition [7] -1.14%

CC(C)(C)c1ccc(S(=O)(=O)N2CCN(CCC#N)CC2)cc1
inactive: growth inhibition [1] -8.29% | growth inhibition [2] -2.35% | viability increase [3] -2.4% | viability [4] 100% | viability [5] 96.3% | inhibition [6] 0.88% | RAM network inhibition [7] 4.27%

COc1ccc(Cl)cc1S(=O)(=O)n1ccnc1C(C)C
inactive: growth inhibition [1] -8.68% | growth inhibition [2] -13% | viability increase [3] -2.46% | viability [4] 102% | viability [5] 93.3% | inhibition [6] 1.74% | RAM network inhibition [7] 2.15%

Cc1ccc2oc(=O)c3cnn(CC(=O)NCCN4CCOCC4)c3c2c1
inactive: growth inhibition [1] -5.79% | growth inhibition [2] -12% | viability increase [3] -0.17% | viability [4] 103% | viability [5] 97.7% | inhibition [6] 1.15% | RAM network inhibition [7] 5.06%

CCOC(=O)N1CCC(NC(=O)C2CCN(Cc3nc(-c4ccc(CC)cc4)oc3C)CC2)CC1
inactive: growth inhibition [1] -8.25% | growth inhibition [2] -7.78% | viability increase [3] -1.2% | viability [4] 84.2% | viability [5] 85.9% | inhibition [6] 0.435% | RAM network inhibition [7] 0.29%

CCN1C(=O)c2ccccc2S(=O)c2ccc(C(=O)NCCCN3CCCC3=O)cc21 (stereo not given)
inactive: growth inhibition [1] -7.88% | growth inhibition [2] -6.62% | viability increase [3] -3.1% | viability [4] 97.5% | viability [5] 87.7% | inhibition [6] 0.64% | RAM network inhibition [7] -1.15%

Cc1cc(C)nc(SCC(=O)N2CCCCC2)n1
inactive: growth inhibition [1] -13.6% | growth inhibition [2] -20% | viability increase [3] 0.71% | viability [4] 97.4% | viability [5] 101% | inhibition [6] 2.34% | RAM network inhibition [7] 0.74%

CC1CCCCN1S(=O)(=O)c1cccc2cccnc12 (stereo not given)
inactive: growth inhibition [1] 6.45% | growth inhibition [2] 16.5% | viability increase [3] -3.21% | viability [4] 96.8% | viability [5] 83.7% | inhibition [6] 0.47% | RAM network inhibition [7] 3.59%

Cc1noc(C)c1S(=O)(=O)N(CC(=O)N1CCc2ccccc21)c1ccc(C(C)C)cc1
inactive: growth inhibition [1] -4.56% | growth inhibition [2] -7.38% | viability increase [3] -5.04% | viability [4] 86.7% | viability [5] 82.5% | inhibition [6] 1.3% | RAM network inhibition [7] 5.36%

Cc1nnc(SCCn2c(N(C)Cc3ccccc3)nc3c2c(=O)[nH]c(=O)n3C)s1
inactive: growth inhibition [1] -9.54% | growth inhibition [2] -5.15% | viability increase [3] -3.65% | viability [4] 99.8% | viability [5] 97.5% | inhibition [6] 2.33% | RAM network inhibition [7] 5.64%

NC(=O)c1ccc(N2CCCCC2)c(N2C(=O)C3C4C=CC(C4)C3C2=O)c1 (stereo not given)
inactive: growth inhibition [1] 0.39% | growth inhibition [2] -4.49% | viability increase [3] -2.98% | viability [4] 101% | viability [5] 92.6% | inhibition [6] 0.92% | RAM network inhibition [7] 3.75%

CCOC(=O)N1CCC(Nc2ccc3nnc(-c4ccccc4)n3n2)CC1
inactive: growth inhibition [1] 12.3% | growth inhibition [2] 29.3% | viability increase [3] -6.99% | viability [4] 69.4% | viability [5] 66% | inhibition [6] -0.975% | RAM network inhibition [7] 2.57%

CSc1ccc(CN2CCC(O)CC2)cc1
inactive: growth inhibition [1] -12.7% | growth inhibition [2] -15.8% | viability increase [3] -0.93% | viability [4] 102% | viability [5] 100% | inhibition [6] 1.4% | RAM network inhibition [7] 5.11%

CN(CCC#N)C(=O)Cn1nc(Cc2ccncc2)c2ccccc2c1=O
inactive: growth inhibition [1] -2.53% | growth inhibition [2] -1.35% | viability increase [3] 0.95% | viability [4] 102% | viability [5] 95.6% | inhibition [6] 0.515% | RAM network inhibition [7] 0.16%

O=C(Nc1nc(-c2ccccc2)cs1)c1cccs1
inactive: growth inhibition [1] -5.78% | growth inhibition [2] -1.27% | viability increase [3] -1.21% | viability [4] 66.3% | viability [5] 72.8% | inhibition [6] -0.845% | RAM network inhibition [7] 2.45%

O=C(CSc1nnc2ccccn12)N1CCc2ccccc2C1
inactive: growth inhibition [1] -8.87% | growth inhibition [2] 0.78% | viability increase [3] -0.88% | viability [4] 99.7% | viability [5] 93.2% | inhibition [6] 1.54% | RAM network inhibition [7] 2.11%

CCNc1nnc(-c2ccccc2OC)s1
inactive: growth inhibition [1] -2.37% | growth inhibition [2] 3.71% | viability increase [3] -0.41% | viability [4] 96% | viability [5] 103% | inhibition [6] -0.485% | RAM network inhibition [7] 5.21%

CCCOC(=O)CC1C(=O)NCCN1Cc1ccc(F)cc1 (stereo not given)
inactive: growth inhibition [1] -12.3% | growth inhibition [2] -6.77% | viability increase [3] -1.04% | viability [4] 104% | viability [5] 98.3% | inhibition [6] 2.83% | RAM network inhibition [7] 1.73%

CCOC(=O)c1ccccc1NC(=O)C1COc2ccccc2O1 (stereo not given)
inactive: growth inhibition [1] -25.8% | growth inhibition [2] -30.7% | viability increase [3] 4.16% | viability [4] 83.2% | viability [5] 87.8% | inhibition [6] 1.09% | RAM network inhibition [7] 4.22%

Nc1nc(NC(=O)c2ccco2)nn1-c1ccccc1
inactive: growth inhibition [1] -11.7% | growth inhibition [2] 1.96% | viability increase [3] -2.61% | viability [4] 93.8% | viability [5] 98.6% | inhibition [6] -0.025% | RAM network inhibition [7] 5.17%

CCC(=O)Nc1sc2c(c1C(N)=O)CCN(C(C)=O)C2
inactive: growth inhibition [1] -12.9% | growth inhibition [2] -19.6% | viability increase [3] -0.72% | viability [4] 103% | viability [5] 105% | inhibition [6] 1.94% | RAM network inhibition [7] 3.29%

CC(C)(C)NC(=O)c1cnn2c1NC(c1ccc(F)cc1)CC2C(F)(F)F (stereo not given)
inactive: growth inhibition [1] -14.6% | growth inhibition [2] -18.1% | viability increase [3] -0.08% | viability [4] 89.5% | viability [5] 87.1% | inhibition [6] 3.81% | RAM network inhibition [7] 6.9%

COCCNC(=O)c1cc(-c2ccccc2OC)on1
inactive: growth inhibition [1] 5.14% | growth inhibition [2] 11.4% | viability increase [3] -5.78% | viability [4] 62.3% | viability [5] 55.5% | inhibition [6] -0.05% | RAM network inhibition [7] 2.09%

Cc1noc(C)c1S(=O)(=O)N1CCN(C(c2ccccc2)c2ccc(Cl)cc2)CC1 (stereo not given)
inactive: growth inhibition [1] -1.19% | growth inhibition [2] -0.625% | viability increase [3] 0.02% | viability [4] 66.3% | viability [5] 67.5% | inhibition [6] 1.61% | RAM network inhibition [7] 7.2%

COc1ccc(C2CC(c3cccc(Cl)c3)n3nc(N)nc3N2)cc1 (stereo not given)
inactive: growth inhibition [1] -3.22% | growth inhibition [2] -3.25% | viability increase [3] -0.53% | viability [4] 99.8% | viability [5] 89.9% | inhibition [6] 1.37% | RAM network inhibition [7] 2.3%

CC(C)n1c(=O)[nH]c2ccccc21
inactive: growth inhibition [1] -18.3% | growth inhibition [2] -9.29% | viability increase [3] -4.28% | viability [4] 89% | viability [5] 89.8% | inhibition [6] 0.575% | RAM network inhibition [7] 2.88%

CCOC(=O)N1CCN(CC(=O)Nc2ccc(C)cc2)CC1
inactive: growth inhibition [1] -4.43% | growth inhibition [2] 4.79% | viability increase [3] -3.03% | viability [4] 98.3% | viability [5] 100% | inhibition [6] 1.11% | RAM network inhibition [7] -0.15%

COC(=O)C1=CNC=C(C(=O)OC)C1c1ccc(C(=O)OC)cc1
inactive: growth inhibition [1] 1.55% | growth inhibition [2] 6.7% | viability increase [3] -3.35% | viability [4] 93.5% | viability [5] 98.3% | inhibition [6] 0.165% | RAM network inhibition [7] 2.17%

COC(=O)CCC(=O)Nc1ccc(Br)cc1
inactive: growth inhibition [1] 8.2% | growth inhibition [2] 0.895% | viability increase [3] -1.52% | viability [4] 101% | viability [5] 95.4% | inhibition [6] 1.16% | RAM network inhibition [7] 6.37%

CCCCn1c(=NC(=O)c2cccnc2)c(C(=O)OCC)cc2c(=O)n3ccccc3nc21
inactive: growth inhibition [1] -19.8% | growth inhibition [2] -15% | viability increase [3] -4.72% | viability [4] 84.2% | viability [5] 88.1% | inhibition [6] 0.685% | RAM network inhibition [7] 7.68%

CCOC(=O)Cn1c(=O)oc2cc(S(=O)(=O)Nc3ccc(N(CC)CC)cc3C)ccc21
inactive: growth inhibition [1] -11.3% | growth inhibition [2] -8.05% | viability increase [3] 0.16% | viability [4] 85.6% | viability [5] 86.6% | inhibition [6] 1.81% | RAM network inhibition [7] 9.51%

CC1CCCN(c2ncnc3c2cnn3-c2ccccc2)C1 (stereo not given)
inactive: growth inhibition [1] -2.51% | growth inhibition [2] -4.29% | viability increase [3] -2.92% | viability [4] 77.5% | viability [5] 73.5% | inhibition [6] 0.15% | RAM network inhibition [7] 4.59%
